{"source": "ChEMBL document CHEMBL1155242", "about": "“Radiolabeled 5-iodo-3'-O-(17beta-succinyl-5alpha-androstan-3-one)-2'-deoxyuridine and its 5'-monophosphate for imaging and therapy of androgen receptor-positive cancers: synthesis and biological evaluation” (J Med Chem, 2009)", "key": {"[1]": {"target": "T1, Sex hormone-binding globulin (Oryctolagus cuniculus, UniProt P15196)", "T1 sequence (P15196 whole entry)": "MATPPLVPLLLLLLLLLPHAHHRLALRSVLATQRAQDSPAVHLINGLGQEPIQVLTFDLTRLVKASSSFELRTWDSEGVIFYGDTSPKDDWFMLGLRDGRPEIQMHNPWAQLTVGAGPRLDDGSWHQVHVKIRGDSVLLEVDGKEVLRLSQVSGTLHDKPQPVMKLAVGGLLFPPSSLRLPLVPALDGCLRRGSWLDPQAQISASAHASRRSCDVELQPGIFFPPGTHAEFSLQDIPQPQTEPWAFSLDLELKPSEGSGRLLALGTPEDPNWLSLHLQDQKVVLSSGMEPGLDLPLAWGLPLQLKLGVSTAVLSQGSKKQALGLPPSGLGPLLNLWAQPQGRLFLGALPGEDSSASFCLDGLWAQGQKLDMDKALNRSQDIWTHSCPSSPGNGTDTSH", "experiment": "Binding affinity to rabbit sex hormone binding globulin at 20 uCi after 60 mins by reversed phase HPLC analysis", "type": "ADME", "conditions": "1 h; call rule not given here"}, "Stomach": {"system": "Stomach", "experiment": "Biodistribution in stomach of athymic NCr mouse xenografted with human OVCAR-3 cells assessed per gram of tissue at an average 39.5 uCi/dose, ip administered 9 days after tumor implantation as six fractionated doses every 4 days measured after 2 weeks of last dose by gamma counting", "type": "ADME, organism-based", "conditions": "in vivo, 336 h", "summary_of_the_method": "(§1)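 OVCAR-3-bearing and healthy athymic mice given fractionated ip doses on the six-dose every-4-days schedule; tissues, tumor and lavaged cells γ-counted at necropsy, %ID/g; DNA-bound 125I in cells measured as cpm/cell.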"}, "OVCAR-3": {"system": "OVCAR-3", "experiment": "Cellular uptake in human OVCAR-3 cells xenografted in athymic NCr mouse assessed as [125I]UdR retention per cell at an average 39.5 uCi/dose, ip administered 9 days after tumor implantation as six fractionated doses every 4 days measured after 2 weeks of last dose by gamma counting", "type": "ADME, organism-based", "conditions": "in vivo, 336 h", "summary_of_the_method": "as §1"}, "[2]": {"experiment": "Stability in rabbit serum assessed as half life at 10 to 20 uCi/mL by size-exclusion HPLC analysis", "type": "ADME, cell-free, Oryctolagus cuniculus", "summary_of_the_method": "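The compound was incubated with rabbit or human serum at ambient temperature, and aliquots were taken at 1, 5 and 24 h. Aliquots were run on size-exclusion HPLC (TSK3000; 0.1 M potassium phosphate/0.1 M Na2SO4, pH 6.8, then an acetonitrile gradient). Extracts were run on C18 reversed-phase HPLC (water/acetonitrile with 0.07% TFA). Half-lives came from a monoexponential fit.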"}, "[3]": {"experiment": "Chemical stability in RPMI-1640 serum-free medium assessed as half life at 12.2 uCi by HPLC analysis", "type": "physicochemical"}, "[4]": {"target": "T1, Sex hormone-binding globulin", "experiment": "Binding affinity to rabbit sex hormone binding globulin at 10 to 20 uCi/mL after 60 mins by reversed phase HPLC analysis", "type": "ADME", "conditions": "1 h"}}}
{"smiles": "C[C@]12CCC(=O)C[C@@H]1CC[C@@H]1[C@@H]2CC[C@]2(C)[C@@H](OC(=O)CCC(=O)O[C@H]3C[C@H](n4cc([125I])c(=O)[nH]c4=O)O[C@@H]3COP(=O)(O)O)CC[C@@H]12", "values": [{"measurement": "Activity", "setting": "[1]", "value": "Active"}, {"measurement": "Drug uptake", "setting": "Stomach", "value": 0.009, "unit": "%ID"}]}
{"smiles": "C[C@]12CCC(=O)C[C@@H]1CC[C@@H]1[C@@H]2CC[C@]2(C)[C@@H](OC(=O)CCC(=O)O[C@H]3C[C@H](n4cc([125I])c(=O)[nH]c4=O)O[C@@H]3CO)CC[C@@H]12", "values": [{"measurement": "Drug uptake", "setting": "OVCAR-3", "value": 0.0124, "unit": "cpm"}, {"measurement": "t1/2", "setting": "[2]", "value": 5.7, "unit": "h"}, {"measurement": "t1/2", "setting": "[3]", "value": 54.2, "unit": "h"}, {"measurement": "Activity", "setting": "[4]", "value": "Active"}]}
